Results published in ChEMBL document CHEMBL3286341, “Novel, potent and selective 17β-hydroxysteroid dehydrogenase type 2 inhibitors as potential therapeutics for osteoporosis with dual human and mouse activities” (Eur J Med Chem, 2014).
Calls of active or inactive are those of the source. The calls are words filed in the database; no cut-off is given here.

Experiments:
[1] = molecular target: T1, Estrogen receptor (Homo sapiens) (UniProt P03372); experiment: Displacement of [3H]-estradiol from recombinant human estrogen receptor-alpha by liquid scintillation counting analysis relative to estradiol
T1 sequence (whole entry): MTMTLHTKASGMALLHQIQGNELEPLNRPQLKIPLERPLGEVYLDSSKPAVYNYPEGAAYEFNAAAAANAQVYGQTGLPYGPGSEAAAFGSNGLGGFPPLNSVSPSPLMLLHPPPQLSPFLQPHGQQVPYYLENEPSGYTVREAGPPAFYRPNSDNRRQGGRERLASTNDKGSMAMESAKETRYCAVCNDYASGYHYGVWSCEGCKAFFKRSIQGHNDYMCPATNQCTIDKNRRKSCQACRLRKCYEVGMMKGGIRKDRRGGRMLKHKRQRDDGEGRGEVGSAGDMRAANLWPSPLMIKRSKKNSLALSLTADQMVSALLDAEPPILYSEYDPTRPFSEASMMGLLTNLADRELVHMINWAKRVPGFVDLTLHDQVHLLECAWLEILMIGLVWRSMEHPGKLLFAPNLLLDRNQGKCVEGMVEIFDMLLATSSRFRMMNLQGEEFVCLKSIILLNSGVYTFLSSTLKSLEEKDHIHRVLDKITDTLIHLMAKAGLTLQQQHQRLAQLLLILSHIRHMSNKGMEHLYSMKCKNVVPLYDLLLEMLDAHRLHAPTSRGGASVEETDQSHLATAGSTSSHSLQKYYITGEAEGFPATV
How it was run: (§1)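 Competitive binding with [³H]-E2; compounds in DMSO at 5% final. Non-specific binding was set with unlabeled E2 at 100-fold the tracer: 300 nM for ERα, 1000 nM for ERβ. Bound complexes were captured on hydroxyapatite and counted by liquid scintillation. Concentrations displacing 50% were read from sigmoidal curves, with E2 run in each experiment. RBA[%] = IC50(E2)/IC50(compound) × 100.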

Homo sapiens = species: Homo sapiens; experiment: Selectivity factor, ratio of IC50 for human placental 17beta-HSD1 cytosolic fraction to IC50 for placental 17beta-HSD2 microsomal fraction
How it was run: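 Selectivity factor calculated as IC50(h17β-HSD1)/IC50(h17β-HSD2), both IC50 values taken from the placental cytosolic and microsomal radiolabel HPLC assays.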

[2] = molecular target: Estrogen receptor beta (Homo sapiens) (UniProt Q92731); experiment: Displacement of [3H]-estradiol from recombinant human estrogen receptor-beta by liquid scintillation counting analysis relative to estradiol; how it was run: as §1
[3] = molecular target: T2, Estradiol 17-beta-dehydrogenase 2 (Mus musculus) (UniProt P51658); experiment: Inhibition of mouse liver 17beta-HSD2 microsomal fraction using tritiated estradiol as substrate assessed as formation of estrone at 1 uM by HPLC analysis relative to control
T2 sequence (whole entry): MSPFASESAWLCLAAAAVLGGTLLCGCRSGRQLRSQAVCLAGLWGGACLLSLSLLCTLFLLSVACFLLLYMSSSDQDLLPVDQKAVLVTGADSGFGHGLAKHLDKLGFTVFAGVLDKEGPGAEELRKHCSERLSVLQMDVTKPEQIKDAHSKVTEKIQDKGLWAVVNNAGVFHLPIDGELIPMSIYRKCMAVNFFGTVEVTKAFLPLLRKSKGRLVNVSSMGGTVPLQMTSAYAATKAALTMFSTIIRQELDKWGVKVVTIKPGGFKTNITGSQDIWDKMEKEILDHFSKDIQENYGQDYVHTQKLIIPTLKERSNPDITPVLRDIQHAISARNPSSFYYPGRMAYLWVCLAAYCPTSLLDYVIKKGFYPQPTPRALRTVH
How it was run: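 Mouse liver microsomes were used, following the same procedure as the human type 2 assay: tritiated E2 at 500 nM with NAD⁺, and E1 formation quantified after HPLC separation.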

[4] = molecular target: T3, 17-beta-hydroxysteroid dehydrogenase type 2 (Homo sapiens) (UniProt P37059); experiment: Inhibition of human placental 17beta-HSD2 microsomal fraction using tritiated estradiol as substrate assessed as formation of estrone at 1 uM by HPLC analysis relative to control
T3 sequence (whole entry): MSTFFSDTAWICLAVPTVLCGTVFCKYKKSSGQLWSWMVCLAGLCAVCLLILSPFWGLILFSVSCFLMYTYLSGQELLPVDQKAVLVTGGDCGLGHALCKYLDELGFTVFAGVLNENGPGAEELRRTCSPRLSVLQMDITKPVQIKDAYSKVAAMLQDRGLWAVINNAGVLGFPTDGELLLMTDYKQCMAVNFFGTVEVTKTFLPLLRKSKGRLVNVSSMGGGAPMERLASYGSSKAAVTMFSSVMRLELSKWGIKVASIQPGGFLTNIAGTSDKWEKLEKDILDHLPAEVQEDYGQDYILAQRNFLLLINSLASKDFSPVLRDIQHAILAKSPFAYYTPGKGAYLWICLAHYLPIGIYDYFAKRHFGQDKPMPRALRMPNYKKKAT
How it was run: (§2)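 Placental microsomes were incubated with tritiated E2 (500 nM final) plus NAD⁺ cofactor and test compound. Labeled E2 and E1 were separated by HPLC and quantified. Mean of three determinations, standard deviation below 20%.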

[5] = molecular target: T4, 17-beta-hydroxysteroid dehydrogenase type 1 (Homo sapiens) (UniProt P14061); experiment: Inhibition of human placental 17beta-HSD1 cytosolic fraction using tritiated estrone as substrate assessed as formation of estradiol at 1 uM by HPLC analysis relative to control
T4 sequence (whole entry): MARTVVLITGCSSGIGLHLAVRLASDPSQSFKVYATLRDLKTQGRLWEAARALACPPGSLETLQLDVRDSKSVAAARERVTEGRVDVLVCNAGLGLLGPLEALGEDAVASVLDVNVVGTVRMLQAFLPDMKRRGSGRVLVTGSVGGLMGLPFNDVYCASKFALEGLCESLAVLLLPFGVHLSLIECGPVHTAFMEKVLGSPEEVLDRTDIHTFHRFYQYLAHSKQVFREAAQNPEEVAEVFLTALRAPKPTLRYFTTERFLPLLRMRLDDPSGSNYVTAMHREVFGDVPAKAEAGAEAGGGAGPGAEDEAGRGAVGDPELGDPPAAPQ
How it was run: (§3)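 Cytosolic fraction from placenta served as the enzyme source, incubated with tritiated E1 (500 nM final), NADH cofactor and test compound. E1 and E2 were separated by HPLC and the labeled species quantified. Mean of three determinations.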

[6] = molecular target: T5, 17-beta-hydroxysteroid dehydrogenase type 2 (Homo sapiens, UniProt P37059); experiment: Inhibition of human placental 17beta-HSD2 microsomal fraction using tritiated estradiol as substrate assessed as formation of estrone by HPLC analysis; how it was run: as §2
T5 sequence (P37059 whole entry): T3 sequence (whole entry)

[7] = molecular target: T6, 17-beta-hydroxysteroid dehydrogenase type 1 (Homo sapiens, UniProt P14061); experiment: Inhibition of human placental 17beta-HSD1 cytosolic fraction using tritiated estrone as substrate assessed as formation of estradiol by HPLC analysis; how it was run: as §3
T6 sequence (P14061 whole entry): T4 sequence (whole entry)

Chain of Estrogen receptor beta (Homo sapiens) (Q92731 whole entry): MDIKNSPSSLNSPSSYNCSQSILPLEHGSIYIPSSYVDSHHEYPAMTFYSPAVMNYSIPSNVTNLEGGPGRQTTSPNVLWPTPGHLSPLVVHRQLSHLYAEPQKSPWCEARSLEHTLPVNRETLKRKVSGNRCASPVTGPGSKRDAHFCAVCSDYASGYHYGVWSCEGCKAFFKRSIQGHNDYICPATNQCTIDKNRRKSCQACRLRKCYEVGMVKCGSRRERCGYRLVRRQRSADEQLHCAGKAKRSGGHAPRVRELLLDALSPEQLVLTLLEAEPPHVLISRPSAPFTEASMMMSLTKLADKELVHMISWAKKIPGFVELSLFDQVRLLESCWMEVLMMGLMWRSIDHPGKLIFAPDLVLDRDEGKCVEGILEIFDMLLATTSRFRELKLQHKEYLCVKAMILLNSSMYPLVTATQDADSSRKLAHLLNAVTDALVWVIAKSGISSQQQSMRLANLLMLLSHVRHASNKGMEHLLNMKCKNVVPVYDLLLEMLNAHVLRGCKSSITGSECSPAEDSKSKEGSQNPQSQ

| SMILES | RBA [1] [%] | Ratio IC50 (Homo sapiens) | RBA [2] [%] | inhibition [3] | inhibition [4] [%] | inhibition [5] | IC50 [6] [µM] | IC50 [7] [µM] |
| --- | --- | --- | --- | --- | --- | --- | --- | --- |
| Oc1cccc(-c2cc(-c3cccc(O)c3)c(-c3cccc(O)c3)s2)c1 | < 0.1 | 2 | < 0.1 | inactive |  |  |  |  |
| COc1cccc(-c2ccc(C(=O)N(C)Cc3cccc(O)c3)s2)c1F |  | 73 |  |  |  | inactive |  |  |
| Cc1cc(-c2cccc(O)c2)sc1-c1cccc(O)c1 |  | 2 |  | inactive |  |  |  |  |
| COc1cccc(-c2csc(C(=O)N(C)c3cccc(OC)c3)c2)c1 | < 0.1 |  | < 0.1 |  |  |  |  |  |
| CN(C(=O)c1cc(-c2cccc(O)c2)sc1-c1cccc(O)c1)c1cccc(O)c1 |  | 7 |  | 42% | 74 | 29% | 0.362 | 2.49 |
| COc1cccc(CN(C)C(=O)c2ccc(-c3cccc(OC)c3)s2)c1 |  | > 250 |  | 26% |  | inactive |  | > 10 |

Continued, values first:

| RBA [1] [%] | Ratio IC50 (Homo sapiens) | RBA [2] [%] | inhibition [3] | inhibition [4] [%] | inhibition [5] | IC50 [6] [µM] | IC50 [7] [µM] | SMILES |
| --- | --- | --- | --- | --- | --- | --- | --- | --- |
|  |  |  | inactive | 37 | 43% |  |  | O=C(Cc1cccc(O)c1)c1ccc(-c2cccc(O)c2)s1 |
|  | 1 |  | 42% | 73 | 54% | 0.357 | 0.336 | CC(C)(C(=O)c1ccc(-c2cccc(O)c2)s1)c1cccc(O)c1 |
|  | 14 |  | 16% |  |  |  |  | CN(Cc1cccc(O)c1)C(=O)c1ccc(-c2cccc(O)c2)s1 |
|  |  |  | 12% | 17 | inactive |  |  | COc1cccc(CC(=O)c2ccc(-c3cccc(OC)c3)s2)c1 |
